From paper PMC7330163 (Pharmacology Research & Perspectives, 2020)
Marks after values point to notes of the source that are not given here.

Assays:
[1] = Single-dose intravenous pharmacokinetics in dog; format: in vivo, Beagle dog; details: male, plasma
Method in brief: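 Three male Beagles in a cross-over design with 7-day wash-out between dosing events. The intravenous solution was PEG400/N-methylpyrrolidone/50 mmol/L TRIS-HCl pH 8.3 (1:1:2 v/v/v). Plasma stored at −20°C. T1/2 = ln(2)/λz; AUC by log-linear trapezoidal rule.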

[2] = Single-dose oral pharmacokinetics in rat; format: in vivo; details: Sprague-Dawley, plasma
[3] = Single-dose oral pharmacokinetics in dog; format: in vivo; details: male, Beagle, plasma
[4] = Plasma exposure in the 8-day mechanistic follow-up study in male rats; format: in vivo, Sprague-Dawley rat; details: for AUC: male, Sprague-Dawley, plasma, oral; for AUC / AUC0‐24 h (day 1) / AUC0‐24 h (day 8/28): rat; for AUC0‐24 h (day 1) / AUC0‐24 h (day 8/28): males, 8-day study
[5] = Toxicokinetics of the 4-week toxicity study in dog; format: in vivo, Beagle dog; details: for AUC0‐24 h (day 8/28): day 28
Cyp2c6 [6] = assay: Taqman mRNA upregulation in rat liver, 4-week toxicity study; format: in vivo, Sprague-Dawley rat; details: 4-week study
Method in brief: (§1)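 Livers came from satellite-group rats of both sexes (n = 5–6) in the 4-week study, dosed once daily at 0, 50, 150, 450 or 1500 mg/kg in modified gelatine. Transcripts quantified by comparative Ct, normalised to 18S and to vehicle-treated controls; fold change = 2−ΔΔCT.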

Cyp2c11 [7] = assay: as above; format: in vivo, Sprague-Dawley rat; details: male rats; for Upregulation of Cyp2c11 mRNA: 4-week study, relative to vehicle control
Method in brief: as §1

Cyp2c6 [8] = assay: Taqman mRNA upregulation in rat liver, 8-day mechanistic follow-up study; format: in vivo, Sprague-Dawley rat; details: male rats, 8-day follow-up study, relative to vehicle control
Method in brief: (§2)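 Male Sprague-Dawley rats (n = 4) were given 0, 5, 15 or 50 mg/kg daily for 8 days as a suspension in modified gelatine. Liver transcripts were normalised to 18S and to vehicle-treated rats by the ΔΔCT method; fold = 2−ΔΔCT.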

Cyp2c11 [9] = assay: as above; format: in vivo, Sprague-Dawley rat; details: male rats, 8-day follow-up study, relative to vehicle control
Method in brief: as §2

Cyp3a2 = assay: as above; format: in vivo, Sprague-Dawley rat; details: male rats, 8-day follow-up study, relative to vehicle control
Method in brief: as §2

total P450 = assay: Total P450 concentration in liver microsomes of the 4-week dog toxicity study; format: in vivo, Beagle dog; details: 4 weeks
Method in brief: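 Microsomes were made from pooled liver (1.5–2 g per dose group) of 4-week toxicity studies, including vehicle controls. Tissue homogenised in ice-cold 50 mmol/L Tris-HCl pH 7.4 with 250 mmol/L sucrose, spun at 9000 g then 100 000 g (4°C), and the pellet washed in 100 mmol/L pyrophosphate pH 7.25 with 1 mmol/L EDTA. Total P450 by carbon monoxide spectrophotometric assay.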

Cyp3a12 = assay: Taqman mRNA upregulation in dog liver, 4-week toxicity study; format: in vivo, Beagle dog; details: 4 weeks; for increase in Cyp3a12 mRNA expression: 500 mg/kg
Method in brief: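 Liver samples (n = 2–3) came from main-group Beagles of the 4-week study, dosed daily at 0, 5, 50 or 500 mg/kg in modified gelatine. Cyp3a12 transcript normalised to 18S and to vehicle-treated dogs (ΔΔCT); fold = 2−ΔΔCT.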

CYP1A2 = assay: Induction of P450 mRNA in human hepatocytes; format: cell-based; details: up to 10 µmol/L
Method in brief: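 Three human hepatocyte batches were cultured as monolayers and treated for 48–89 h with test compound, diluted 1000-fold from DMSO stock, or vehicle. Medium with fresh drug renewed every 24 h; rifampicin and omeprazole served as positive controls. CYP mRNA then measured.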

[10] = man, therapeutic dose of 10 mg; clinical trials ref 19; cited from earlier work
CYP3A4 = details: clinical trials, man, 10 mg; cited from earlier work
[11] = system: hepatic OATP transporters; details: partitions into liver by passive diffusion; cited from earlier work
[12] = cited from earlier work

AUC ([1]; Beagle, 0.1 mg/kg): 320 ng·h/mL
Vd ([1]; Beagle, 0.1 mg/kg): 1.2 L/kg
clearance ([1]; Beagle, 0.1 mg/kg): 5.2 mL/min/kg
half-life ([1]; Beagle, 0.1 mg/kg): 3.9 h
AUC ([1]; Beagle, 0.3 mg/kg): 910 ng·h/mL
Vd ([1]; Beagle, 0.3 mg/kg): 1.1 L/kg
clearance ([1]; Beagle, 0.3 mg/kg): 5.7 mL/min/kg
half-life ([1]; Beagle, 0.3 mg/kg): 4.3 h
half-life ([1]; beagle): 3.9 to 4.3 h
AUC ([2]; female, 3 mg/kg): 18400 ng·h/mL
Cmax ([2]; female, 3 mg/kg): 850 ng/mL
Tmax ([2]; female, 3 mg/kg): 8 h
bioavailability ([2]; female, 3 mg/kg): 62%
AUC ([2]; male, 3 mg/kg): 3240 ng·h/mL
Cmax ([2]; male, 3 mg/kg): 380 ng/mL
Tmax ([2]; male, 3 mg/kg): 6 h
bioavailability ([2]; male, 3 mg/kg): 53%
AUC ([2]; male, 30 mg/kg): 97400 ng·h/mL
Cmax ([2]; male, 30 mg/kg): 7300 ng/mL
Tmax ([2]; male, 30 mg/kg): 16 h
AUC ([3]; 1 mg/kg): 2370 ng·h/mL
Cmax ([3]; 1 mg/kg): 410 ng/mL
Tmax ([3]; 1 mg/kg): 2 h
AUC ([3]; 10 mg/kg): 27500 ng·h/mL
bioavailability ([3]; 10 mg/kg): 86%
change in AUC0‐24h after 8 days treatment ([4]; male rats, 3 mg/kg): No change
AUC0‐24h (day 1) as percent of the AUC0‐24h (day 1) in the 4‐week study ([4]; male rats, 50 mg/kg, different macitentan batches (particle size)): 13%
AUC ([4]; 15 mg/kg): 20300 ng·h/mL
AUC ([4]; 50 mg/kg): 26800 ng·h/mL
AUC0‐24 h (day 1) ([4]; 3 mg/kg daily oral): 3.09 μg/mL"h
AUC0‐24 h (day 8/28) ([4]; 3 mg/kg daily oral): 3.05 μg/mL"h
AUC0‐24 h (day 1) ([4]; 15 mg/kg daily oral): 20.3 μg/mL"h
AUC0‐24 h (day 8/28) ([4]; 15 mg/kg daily oral): 12.3 μg/mL"h
AUC0‐24 h (day 1) ([4]; 50 mg/kg daily oral): 26.8 μg/mL"h
AUC0‐24 h (day 8/28) ([4]; 50 mg/kg daily oral): 16.8 μg/mL"h
Upregulation of Cyp2c6 mRNA (Cyp2c6 [8]; 5 mg/kg daily): 1.92 ± 0.45
Upregulation of Cyp2c6 mRNA (Cyp2c6 [8]; 15 mg/kg daily): 1.55 ± 1.21
Upregulation of Cyp2c6 mRNA (Cyp2c6 [8]; 50 mg/kg daily): 3.08 ± 2.45
Upregulation of Cyp2c11 mRNA (Cyp2c11 [9]; 5 mg/kg daily): 1.55 ± 0.22
Upregulation of Cyp2c11 mRNA (Cyp2c11 [9]; 15 mg/kg daily): 1.65 ± 1.35
Upregulation of Cyp2c11 mRNA (Cyp2c11 [9]; 50 mg/kg daily): 2.50 ± 0.85
Upregulation of Cyp3a2 mRNA (Cyp3a2; 5 mg/kg daily): 1.46 ± 0.18
Upregulation of Cyp3a2 mRNA (Cyp3a2; 15 mg/kg daily): 2.37 ± 1.43
Upregulation of Cyp3a2 mRNA (Cyp3a2; 50 mg/kg daily): 4.04 ± 0.98
change in CYP1A2 mRNA expression (CYP1A2): No change
SMILES: CCCNS(=O)(=O)Nc1ncnc(OCCOc2ncc(Br)cn2)c1-c1ccc(Br)cc1 [macitentan]
increase in AUC0‐24h from 50 to 500 mg/kg ([5]; 4-week toxicity study): 5.1 fold
AUC ([5]; beagle, plasma, oral, 5 mg/kg): 17500 ng·h/mL
AUC0‐24 h (day 1) ([5]; females, 5 mg/kg daily oral): 11.6 μg/mL"h
AUC0‐24 h (day 8/28) ([5]; females, 5 mg/kg daily oral): 10.5 μg/mL"h
AUC0‐24 h (day 1) ([5]; females, 50 mg/kg daily oral): 94.8 μg/mL"h
AUC0‐24 h (day 8/28) ([5]; females, 50 mg/kg daily oral): 46.5 μg/mL"h
AUC0‐24 h (day 1) ([5]; females, 500 mg/kg daily oral): 504 μg/mL"h
AUC0‐24 h (day 8/28) ([5]; females, 500 mg/kg daily oral): 84.4 μg/mL"h
AUC0‐24 h (day 1) ([5]; males, 5 mg/kg daily oral): 17.5 μg/mL"h
AUC0‐24 h (day 8/28) ([5]; males, 5 mg/kg daily oral): 14.7 μg/mL"h
AUC0‐24 h (day 1) ([5]; males, 50 mg/kg daily oral): 134 μg/mL"h
AUC0‐24 h (day 8/28) ([5]; males, 50 mg/kg daily oral): 39.1 μg/mL"h
AUC0‐24 h (day 1) ([5]; males, 500 mg/kg daily oral): 692 μg/mL"h
AUC0‐24 h (day 8/28) ([5]; males, 500 mg/kg daily oral): 44.9 μg/mL"h
Upregulation of Cyp2c6 mRNA (Cyp2c6 [6]; female rats, 50 mg/kg daily, relative to vehicle control): 2.78 ± 0.95
Upregulation of Cyp2c6 mRNA (Cyp2c6 [6]; female rats, 150 mg/kg daily, relative to vehicle control): 4.21 ± 0.51
Upregulation of Cyp2c6 mRNA (Cyp2c6 [6]; female rats, 450 mg/kg daily, relative to vehicle control): 4.35 ± 1.54
Upregulation of Cyp2c6 mRNA (Cyp2c6 [6]; female rats, 1500 mg/kg daily, relative to vehicle control): 3.29 ± 0.77
Upregulation of Cyp2c6 mRNA (Cyp2c6 [6]; male rats, 50 mg/kg daily, relative to vehicle control = 1.00): 6.21 ± 1.02
Upregulation of Cyp2c6 mRNA (Cyp2c6 [6]; male rats, 150 mg/kg daily, relative to vehicle control): 4.36 ± 1.96
Upregulation of Cyp2c6 mRNA (Cyp2c6 [6]; male rats, 450 mg/kg daily, relative to vehicle control): 9.53 ± 1.26
Upregulation of Cyp2c6 mRNA (Cyp2c6 [6]; male rats, 1500 mg/kg daily, relative to vehicle control): 9.20 ± 3.29
increase of Cyp2c11 mRNA levels vs control (Cyp2c11 [7]; 450 mg/kg and 1500 mg/kg, 4 weeks): about 50%
Upregulation of Cyp2c11 mRNA (Cyp2c11 [7]; 450 mg/kg daily): 1.48 ± 0.48
Upregulation of Cyp2c11 mRNA (Cyp2c11 [7]; 1500 mg/kg daily): 1.43 ± 0.55
P450 (total, liver microsomes) (total P450; female dogs, macitentan 5 mg/kg daily): 0.63 nmol/mg
P450 (total, liver microsomes) (total P450; female dogs, macitentan 50 mg/kg daily): 0.87 nmol/mg
P450 (total, liver microsomes) (total P450; female dogs, macitentan 500 mg/kg daily): 0.84 nmol/mg
P450 (total, liver microsomes) (total P450; male dogs, macitentan 5 mg/kg daily): 0.50 nmol/mg
P450 (total, liver microsomes) (total P450; male dogs, macitentan 50 mg/kg daily): 0.73 nmol/mg
P450 (total, liver microsomes) (total P450; male dogs, macitentan 500 mg/kg daily): 1.00 nmol/mg
Upregulation of Cyp3a12 mRNA (Cyp3a12; female dogs, 5 mg/kg daily, relative to vehicle control): 2.84 ± 0.44
Upregulation of Cyp3a12 mRNA (Cyp3a12; female dogs, 50 mg/kg daily, relative to vehicle control): 4.34 ± 0.61
Upregulation of Cyp3a12 mRNA (Cyp3a12; female dogs, 500 mg/kg daily, relative to vehicle control, n = 2 only): 12.7 ^a
increase in Cyp3a12 mRNA expression (Cyp3a12; female dogs): 12.7 fold
Upregulation of Cyp3a12 mRNA (Cyp3a12; male dogs, 5 mg/kg daily, relative to vehicle control = 1.00): 1.63 ± 0.72
Upregulation of Cyp3a12 mRNA (Cyp3a12; male dogs, 50 mg/kg daily, relative to vehicle control): 6.45 ± 1.71
Upregulation of Cyp3a12 mRNA (Cyp3a12; male dogs, 500 mg/kg daily, relative to vehicle control): 18.6 ^b
increase in Cyp3a12 mRNA expression (Cyp3a12; male dogs): 18.6 fold
plasma exposure (AUC0‐24h) [10]: 5400 ng·h/mL
effect on the pharmacokinetics of the sensitive CYP3A4 substrate sildenafil (CYP3A4): neither changed the pharmacokinetics
substrate of hepatic OATP transporters [11]: not a substrate of hepatic OATP transporters
aqueous solubility [12]: low aqueous solubility
